{"source": "ChEMBL document CHEMBL1811823", "about": "“Quinazolinone linked pyrrolo[2,1-c][1,4]benzodiazepine (PBD) conjugates: Design, synthesis and biological evaluation as potential anticancer agents” (2010)", "key": {"CCRF-CEM": {"test_system": "CCRF-CEM", "assay": "Growth inhibition of human CCRF-CEM cells by NCI anti-cancer screening method", "format": "functional"}, "HOP-92": {"test_system": "HOP-92", "assay": "Growth inhibition of human HOP92 cells by NCI anti-cancer screening method", "format": "functional"}, "EKVX": {"test_system": "EKVX", "assay": "Growth inhibition of human EKVX cells by NCI anti-cancer screening method", "format": "functional"}, "A549": {"test_system": "A549", "assay": "Growth inhibition of human A549 cells by NCI anti-cancer screening method", "format": "functional"}, "MOLT-4": {"test_system": "MOLT-4", "assay": "Growth inhibition of human MOLT4 cells by NCI anti-cancer screening method", "format": "functional"}, "K562": {"test_system": "K562", "assay": "Growth inhibition of human K562 cells by NCI anti-cancer screening method", "format": "functional"}, "HL-60": {"test_system": "HL-60", "assay": "Growth inhibition of human HL-60(TB) cells by NCI anti-cancer screening method", "format": "functional", "outline": "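Cells grown in RPMI 1640 with 10% FBS and 2 mM L-glutamine were plated at a density set by doubling time. They were held 24 h at 37 °C in 5% CO2 before drug was added, then exposed continuously for 48 h. Cells were fixed with cold TCA (10% final) for 60 min at 4 °C and stained with 0.4% SRB. Bound dye was eluted in 10 mM Tris base and read at 540 nm. Percent growth was taken versus control wells.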"}, "NCI-H460": {"test_system": "NCI-H460", "assay": "Growth inhibition of human NCI-H460 cells by NCI anti-cancer screening method", "format": "functional"}, "NCI-H522": {"test_system": "NCI-H522", "assay": "Growth inhibition of human NCI-H522 cells by NCI anti-cancer screening method", "format": "functional"}, "COLO 205": {"test_system": "COLO 205", "assay": "Growth inhibition of human COLO205 cells by NCI anti-cancer screening method", "format": "functional"}, "HCC 2998": {"test_system": "HCC 2998", "assay": "Growth inhibition of human HCC2998 cells by NCI anti-cancer screening method", "format": "functional"}, "HCT-15": {"test_system": "HCT-15", "assay": "Growth inhibition of human HCT15 cells by NCI anti-cancer screening method", "format": "functional"}, "KM12": {"test_system": "KM12", "assay": "Growth inhibition of human KM12 cells by NCI anti-cancer screening method", "format": "functional"}, "SW-620": {"test_system": "SW-620", "assay": "Growth inhibition of human SW620 cells by NCI anti-cancer screening method", "format": "functional"}, "SF-539": {"test_system": "SF-539", "assay": "Growth inhibition of human SF539 cells by NCI anti-cancer screening method", "format": "functional"}, "SNB-75": {"test_system": "SNB-75", "assay": "Growth inhibition of human SNB75 cells by NCI anti-cancer screening method", "format": "functional"}, "U-251": {"test_system": "U-251", "assay": "Growth inhibition of human U251 cells by NCI anti-cancer screening method", "format": "functional"}, "Malme-3M": {"test_system": "Malme-3M", "assay": "Growth inhibition of human MALME-3M cells by NCI anti-cancer screening method", "format": "functional"}, "M14": {"test_system": "M14", "assay": "Growth inhibition of human M14 cells by NCI anti-cancer screening method", "format": "functional"}, "SK-MEL-2": {"test_system": "SK-MEL-2", "assay": "Growth inhibition of human SK-MEL-2 cells by NCI anti-cancer screening method", "format": "functional"}, "OVCAR-5": {"test_system": "OVCAR-5", "assay": "Growth inhibition of human OVCAR5 cells by NCI anti-cancer screening method", "format": "functional"}, "TK-10": {"test_system": "TK-10", "assay": "Growth inhibition of human TK10 cells by NCI anti-cancer screening method", "format": "functional"}, "MCF7": {"test_system": "MCF7", "assay": "Growth inhibition of human MCF7 cells by NCI anti-cancer screening method", "format": "functional"}, "MDA-MB-435": {"test_system": "MDA-MB-435", "assay": "Growth inhibition of human MDA-MB-435 cells by NCI anti-cancer screening method", "format": "functional"}, "T47D": {"test_system": "T47D", "assay": "Growth inhibition of human T47D cells by NCI anti-cancer screening method", "format": "functional"}, "DU-145": {"test_system": "DU-145", "assay": "Growth inhibition of human DU145 cells by NCI anti-cancer screening method", "format": "functional"}, "SK-MEL-28": {"test_system": "SK-MEL-28", "assay": "Growth inhibition of human SK-MEL-28 cells by NCI anti-cancer screening method", "format": "functional"}, "SK-MEL-5": {"test_system": "SK-MEL-5", "assay": "Growth inhibition of human SK-MEL-5 cells by NCI anti-cancer screening method", "format": "functional"}, "A-375 [1]": {"test_system": "A-375", "assay": "Cytotoxicity against human A375 cells assessed as cell viability after 24 hrs by MTT assay", "format": "functional", "outline": "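A375 cells seeded at 10,000/well, incubated overnight, then treated for 24 h. MTT added at 10% of culture volume for 2 h at 37 °C. Formazan dissolved in 20% SDS/50% DMF overnight at 37 °C; absorbance read at 570 nm against a medium blank. Viability expressed as percent of untreated cells.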"}, "A-375 [2]": {"test_system": "A-375", "assay": "Cell cycle arrest in human A375 cells assessed as decrease in G2/M phase at 4 uM after 24 hrs by propidium iodide staining based flow cytometry", "format": "functional", "design": "scale not given: the % may be the effect or the level left", "outline": "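A375 melanoma cells (DMEM, 10% FCS, 37 °C, 5% CO2) seeded at 5×10^5 per dish and grown 24 h, then exposed to 0–4 µM for 24 h. Harvested with trypsin-EDTA, fixed in ice-cold 70% ethanol, RNase A treated (1 mg/ml, 37 °C, 30 min), stained with propidium iodide and analysed by flow cytometry for phase distribution.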"}, "A-375 [3]": {"test_system": "A-375", "assay": "Increase in p53 protein expression in human A375 cells at 4 uM after 24 hrs by Western blot", "format": "functional, cell-based", "outline": "(§1)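 A375 cells (DMEM, 10% FCS, 37 °C, 5% CO2) were treated at 4 µM for 24 h. Lysates were loaded at 30 µg protein/lane on 12% SDS-PAGE and transferred to PVDF. Membranes were blocked 2 h in TBST, incubated with primary antibody overnight at 4 °C (p53 1:100, p27 1:500, NF-κB p65 1:500), then HRP secondary 1 h, with chemiluminescent detection. β-actin was the loading control; untreated and DMSO controls were run.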"}, "A-375 [4]": {"test_system": "A-375", "assay": "Increase in p21 mRNA expression in human A375 cells at 4 uM after 24 hrs by RT-PCR", "format": "functional, cell-based", "outline": "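RT-PCR on RNA from A375 cells treated 24 h at 4 µM, using Bcl-2- or p21-specific primers with GAPDH as internal control. Products were visualized on 1% agarose gels stained with ethidium bromide. Untreated and DMSO-treated cells served as controls.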"}, "A-375 [5]": {"test_system": "A-375", "assay": "Inhibition of NF-kappaB signaling in human A375 cells at 4 uM after 24 hrs by Western blot", "format": "cell-based", "outline": "as §1"}, "A-375 [6]": {"test_system": "A-375", "assay": "Increase in cytochrome C release in human A375 cells at 4 uM after 24 hrs by Western blot", "format": "functional, cell-based", "outline": "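Western blot of A375 cell lysates after 24 h exposure at 4 µM, with 30 µg protein/lane on 12% SDS-PAGE and transfer to PVDF. Probed overnight at 4 °C with anti-cytochrome c (1:500), then HRP secondary and chemiluminescence. β-actin was the loading control; untreated and DMSO-only cells served as controls.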"}, "A-375 [7]": {"test_system": "A-375", "assay": "Increase in active caspase-3 protein level in human A375 cells at 4 uM after 24 hrs by Western blot", "format": "functional, cell-based", "outline": "(§2)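 A375 cells were exposed 24 h at 4 µM. Lysates (30 µg/lane) were run on 12% SDS-PAGE and transferred to PVDF, then probed overnight at 4 °C with anti-cleaved caspase-3 (1:200, detects 21 kDa) or anti-PARP (1:2000, detects 113 and 85 kDa). HRP secondary and chemiluminescence were used. β-tubulin was the loading control; untreated and DMSO controls were included.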"}, "A-375 [8]": {"test_system": "A-375", "assay": "Increase in active PARP cleavage product (85kDa) level in human A375 cells at 4 uM after 24 hrs by Western blot", "format": "functional, cell-based", "outline": "as §2"}, "A-375 [9]": {"test_system": "A-375", "assay": "Decrease in Bcl-2 mRNA expression in human A375 cells at 4 uM after 24 hrs by RT-PCR"}}, "note": "The source made the active and inactive calls. No cut-off for these calls is given here."}
{"smiles": "COc1cc2c(cc1OCCCCCOc1ccc(-n3c(C)nc4ccccc4c3=O)cc1)N=C[C@@H]1CCCN1C2=O", "values": [{"measurement": "GI50", "setting": "CCRF-CEM", "value": 160, "unit": "nM"}, {"measurement": "GI50", "setting": "HOP-92", "value": 350, "unit": "nM"}, {"measurement": "GI50", "setting": "EKVX", "value": 870, "unit": "nM"}, {"measurement": "GI50", "setting": "A549", "value": 230, "unit": "nM"}, {"measurement": "GI50", "setting": "MOLT-4", "value": 190, "unit": "nM"}, {"measurement": "GI50", "setting": "K562", "value": 60, "unit": "nM"}, {"measurement": "GI50", "setting": "HL-60", "value": 180, "unit": "nM"}, {"measurement": "GI50", "setting": "NCI-H460", "value": 200, "unit": "nM"}, {"measurement": "GI50", "setting": "NCI-H522", "value": 120, "unit": "nM"}, {"measurement": "GI50", "setting": "COLO 205", "value": 180, "unit": "nM"}, {"measurement": "GI50", "setting": "HCC 2998", "value": 260, "unit": "nM"}, {"measurement": "GI50", "setting": "HCT-15", "value": 1090, "unit": "nM"}, {"measurement": "GI50", "setting": "KM12", "value": 170, "unit": "nM"}, {"measurement": "GI50", "setting": "SW-620", "value": 160, "unit": "nM"}, {"measurement": "GI50", "setting": "SF-539", "value": 220, "unit": "nM"}, {"measurement": "GI50", "setting": "SNB-75", "value": 380, "unit": "nM"}, {"measurement": "GI50", "setting": "U-251", "value": 160, "unit": "nM"}, {"measurement": "GI50", "setting": "Malme-3M", "value": 230, "unit": "nM"}, {"measurement": "GI50", "setting": "M14", "value": 170, "unit": "nM"}, {"measurement": "GI50", "setting": "SK-MEL-2", "value": 420, "unit": "nM"}, {"measurement": "GI50", "setting": "OVCAR-5", "value": 330, "unit": "nM"}, {"measurement": "GI50", "setting": "TK-10", "value": 310, "unit": "nM"}, {"measurement": "GI50", "setting": "MCF7", "value": 170, "unit": "nM"}, {"measurement": "GI50", "setting": "MDA-MB-435", "value": 160, "unit": "nM"}, {"measurement": "GI50", "setting": "T47D", "value": 170, "unit": "nM"}, {"measurement": "GI50", "setting": "DU-145", "value": 260, "unit": "nM"}, {"measurement": "GI50", "setting": "SK-MEL-28", "value": 200, "unit": "nM"}, {"measurement": "GI50", "setting": "SK-MEL-5", "value": 160, "unit": "nM"}, {"measurement": "Activity", "setting": "A-375 [1]", "value": 49.01, "unit": "%"}, {"measurement": "Activity", "setting": "A-375 [2]", "value": 9.15, "unit": "%"}, {"measurement": "Activity", "setting": "A-375 [3]", "value": "Active"}, {"measurement": "Activity", "setting": "A-375 [4]", "value": "Active"}, {"measurement": "inhibition", "setting": "A-375 [5]", "value": "Active"}, {"measurement": "Activity", "setting": "A-375 [6]", "value": "Active"}, {"measurement": "Activity", "setting": "A-375 [7]", "value": "Active"}, {"measurement": "Activity", "setting": "A-375 [8]", "value": "Active"}, {"measurement": "Decrease in Bcl-2 mRNA expression", "setting": "A-375 [9]", "value": "Active"}]}
